# Results published in ChEMBL document CHEMBL4513216, “Probing the Open Global Health Chemical Diversity Library for Multistage-Active Starting Points for Next-Generation Antimalarials” (ACS Infect Dis, 2020).
# Test: Toxicity liver stage against HepG2, at 10uM
# Format: cell-based
# Set-up: test concentration 10 uM, cell line HepG2-A16-CD81EGFP
# Conditions: human, HepG2-A16-CD81EGFP cells; read-out: INHIBITION
# How it was run: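 Uninfected HepG2-A16-CD81EGFP cells, 3 × 10^3 per well, 1536-well, plated on prespotted compound at 10 μM final, parasite-free screening media added to match infected plates; puromycin 10 μM positive, DMSO 0.5% negative; run in parallel with 48 h PbLuc assay at 37 °C, 5% CO2; viability by CellTiter-Glo luminescence, normalized to controls.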
row,SMILES,cytotoxicity at 10 µM [%]
1,CC(=O)Nc1ccc2c(c1)nc1n2[C@@H](CNCc2ccccc2)COC1,-10.2
2,COc1ccccc1-c1nnc([C@H]2CCN(C(=O)C3CC3)C2)o1,0.734
3,Cc1ccc(-c2noc([C@@H]3Cc4nc[nH]c4CN3)n2)cc1,0.676
4,CCCNC(=O)Nc1ccc2c(c1)N(S(=O)(=O)CC)CC2,1.97
5,Cc1nnc(SCC(=O)Nc2csc3nc(=O)c(C)nn23)s1,10.8
6,O=S1(=O)CCC(S(=O)(=O)c2cccc(S(=O)(=O)N3CCCC3)c2)C1 (configuration not stated),3.45
7,CS(=O)(=O)N1CCC(C(=O)N2CCC(Cn3cccn3)CC2)CC1,-10.2
8,O=C(Nc1ccc(CC(=O)N2CCCC2)cc1)NC1CC1,-2.16
9,COc1cc(NC(=O)NCc2cc(C)oc2C)cc(OC)c1,5.24
10,O=C(NCC1(O)CCc2ccccc2C1)c1cccs1 (configuration not stated),13.8
11,COc1ncc(NC(=O)c2ccco2)c(OC)n1,-3.74
12,O=C(Nc1ccc2c(c1)OCO2)Nc1cnn(C2CCOCC2)c1,-8.54
13,COCc1cnc2n1CCN(S(=O)(=O)N(C)C)C2C (configuration not stated),16.8
14,CC(C)n1ccc(-c2cc(C(=O)NC3CC3)c3ccccn23)n1,-5.4
15,CN(C)CCOCc1nnc2n1CCN(c1cnccn1)CC2,5.62
16,CC(C)CN1C(=O)CO[C@@H]2CN(C(=O)[C@H]3CCCO3)C[C@H]21,-5.12
17,CN(C)c1ncnc2c1CCN(c1ccccc1)CC2,13.4
18,CN1CCCN(C(=O)c2nc3c(s2)CCCN3CC2CC2)CC1,10
19,Cn1cnc(S(=O)(=O)N2CCO[C@H]3[C@@H](OCC4CC4)CC[C@@H]32)c1,7.74
20,O=C(c1c2c(N3CCCC3)ncnc2n2ccccc12)N1CCOCC1,9.49
21,CCCN1CCC2(Cc3ccccc3NC2=O)C1 (configuration not stated),14.5
22,CSc1ccc(-n2nnc(C(=O)O)c2-c2ccccn2)cc1,-3.01
23,O=C1CC(c2ccc(Cl)c(Cl)c2)c2c(n3ccsc3nc2=O)N1 (configuration not stated),-0.839

row,SMILES,cytotoxicity at 10 µM [%]
1,Cc1nn(-c2ccccc2)c2c1c(C(F)F)cc(=O)n2CC(=O)O,7.73
2,CCCc1noc(C2CCN(C(=O)CCn3nc(C)cc3C)CC2)n1,7.47
3,CCOc1cc(C(=O)N2CCOCC2)cc2occc12,-4.92
4,Oc1ccc(C2Nc3ccccc3C3=NCCCN32)cc1 (configuration not stated),-39.1
5,O=C(N[C@@H]1CCC[C@@H](N2CCOCC2)[C@@H]1O)c1ncccn1,-25.9
6,CCN(Cc1ccncc1)CC1(O)CCN(C(=O)c2cnn(C)c2)C1 (configuration not stated),-26.9
7,Cn1ccc(C(=O)N2CCCC(c3cc(O)n(C)n3)C2)n1 (configuration not stated),-13.7
8,CCC(=O)N1CCC(Cc2ccccc2-c2ccccc2)(C(N)=O)C1 (configuration not stated),-0.105
9,CC(=O)N1CCC(Cc2cnc(-c3c(C)n[nH]c3C)cn2)C1 (configuration not stated),-1.88
10,O=C1NCc2ccccc2CC12CCN(Cc1ccccc1Cl)CC2,5.86
11,CC(C)CN(C(=O)COc1ccc(C(N)=O)cc1)C1CCN(C)CC1,-3.24
12,CN(C)c1ncc(NC(=O)c2cccc(Nc3cnn(C)c3)c2)cn1,-2.93
13,O=C(NCc1cccnc1)Nc1ccn(CC(F)F)n1,1.68
14,COCC(C)NC(=O)c1sccc1-n1cnnn1 (configuration not stated),-0.132
15,CCN(CC)C(=O)NC(C)c1ccc(Oc2cccnc2)c(F)c1 (configuration not stated),17.4
16,Cc1cc(C)n(C2CN(CCC(=O)NCCc3ccccc3)C2)n1,11.8
17,CC(C)c1nc(C(=O)N(C)c2ccc(Br)cn2)cs1,7.84
18,COc1cccc(-c2nc(CNCCc3cccnc3)cs2)c1,-1.77
19,Cc1cscc1-c1nc(C2CCOC2)no1 (configuration not stated),8.4
20,CNS(=O)(=O)c1cccc(C(C)NCc2ccsc2)c1 (configuration not stated),2.45
21,COc1cccnc1NC(=O)COc1c(C)cccc1C,0.819
22,COc1cccc(NC(=O)NC(C)(C)c2noc(C)n2)c1,7.35
23,CCC1CN(Cc2nnc(C3CC3)o2)CCN1CCOC (configuration not stated),3.13

row,SMILES,cytotoxicity at 10 µM [%]
1,Cc1nc(CN2CCc3cnc(C(C)C)nc3C2)oc1C,0.479
2,CN(Cc1cccc(Cl)c1)C(=O)Cn1nc(-c2ccc(F)cc2)oc1=O,-19.9
3,CC(C)c1ncc2c(n1)CN(Cc1nc3c(F)cccc3[nH]1)CC2,1.09
4,Cn1c(SCC(O)COCc2ccccc2Cl)nnc1C1CC1 (configuration not stated),-2.24
5,N#Cc1nccnc1NC1CCN(c2ccccc2OC(F)F)C1 (configuration not stated),12.8
6,Cn1cc(CCCNS(=O)(=O)N2CCCC2c2ccco2)cn1 (configuration not stated),9.38
7,Cc1nn(CC(=O)Nc2ccc(F)cc2)c(N)c1C#N,13.3
8,Cc1cc(S(C)(=O)=O)c(C)c(S(=O)(=O)N2CCCCCC2)c1,14.1
9,CC(C)OCCS(=O)(=O)c1nccn1-c1cccc(F)c1,-3.3
10,CCN(CC)c1ccc(NC(=O)NCC2(C(N)=O)CCOCC2)cn1,7.15
11,NS(=O)(=O)CCN(CCc1cccc(F)c1)C1CCCC1,-6.08
12,COc1ccc(CCn2cnnc2[S+](C)[O-])cc1 (configuration not stated),3.4
13,CC(=O)N(C)c1nc(Cn2nnnc2C2CCCC2)cs1,2.11
14,COCCN(CCOC)C(=O)c1cc(F)cc2[nH]cnc12,-8
15,CC(C)N(CCCNC(=O)C1CCCN(C(N)=O)C1)S(C)(=O)=O (configuration not stated),-8.51
16,O=C(Cn1ncc2ccccc21)Nc1ccnn1CC1CCOC1 (configuration not stated),3.03
17,Cn1ncc2cnn(CC(O)COc3cccc4[nH]ccc34)c2c1=O (configuration not stated),13.2
18,N#Cc1ccccc1CN(CCO)Cc1ccsc1,18.4
19,O=C(c1ncoc1-c1ccco1)N1CCCN(c2nccs2)CC1,2.99
20,CCc1c(C)nn(CC(=O)NC(C(=O)O)c2c(C)n[nH]c2C)c1C (configuration not stated),5.79
21,CC(Cn1ccnc1)NCc1ccc2nonc2c1 (configuration not stated),2.57
22,CCC(Nc1cccc(OC)c1)C(=O)NCc1ccc2c(c1)OCO2 (configuration not stated),-1.11
23,COc1cccc2c1OCCCN(Cc1ncccc1C(=O)O)C2,4.12

row,SMILES,cytotoxicity at 10 µM [%]
1,CC(=O)c1ccc(N2CCN(C(=O)c3cc(C(C)C)nn3C)CC2)cc1,11
2,CCn1cc(-c2n[nH]c(=O)n2-c2ccc3c(c2)OCO3)c(C)n1,2.25
3,Cc1ccccc1SC1CCN(C(=O)[C@@H]2C[C@@H](N)CN2)CC1,-7.69
4,O=C1[C@@H]2CN(c3ncnc4[nH]ccc34)C[C@]2(C(=O)O)CN1CC1CC1,2.62
5,O=C(CN1C(=O)CCNC1=O)N1CCC2(CCc3ccccc32)CC1,-11.2
6,CNc1cc(-c2ccccc2CN)c2cc[nH]c2n1,-1.43
7,CCn1ccnc1CN1CCCN(CC2CC2)C(C(C)C)C1 (configuration not stated),2.63
8,Cc1cc(C)c(-n2cccn2)c(CN2CCOCC(CN(C)C)C2)c1 (configuration not stated),-8.83
9,O=C1O[C@@H]2CN(Cc3cc4ccccc4s3)C[C@@H]2N1Cc1ccccn1,10.2
10,COc1ccc(CCNCc2ccco2)cc1OC,-0.0184
11,CCN(CC)C1CCN(c2nccc(C3CCCC3)n2)C1 (configuration not stated),-12.7
12,CN1C[C@H]2CNC[C@@]2(C(=O)NC2CCN(c3ncccc3C#N)CC2)C1,-0.766
13,CN(Cc1noc2c1CCCC2)C(=O)Nc1ccc2oc(=O)n(C)c2c1,-2.36
14,CC(C)[C@H]1CN(S(=O)(=O)c2cccnc2)C[C@@H]1N,1.31
15,Cc1ccc(-c2ccnc(N3CCC4(CCO4)CC3)n2)c(C)n1,2.05
16,c1ccc(COc2ccccc2NC2CCOCC2)nc1,2.2
17,CN1CCn2nc(-c3nc4ccccc4n3C)cc2C1,-6.99
18,Cc1nc(C)c(C(=O)N2CCCC(C(=O)c3nccn3C)C2)s1 (configuration not stated),2.3
19,COCc1nc(CN2CC(C)(c3ccccc3)CCC2=O)no1 (configuration not stated),4.85
20,CCCc1cc(=O)[nH]c(-c2ccccc2CN(C)CCC(C)C)n1,3.53
21,CCN1CCN(C(=O)COc2ccc(CN(C)S(C)(=O)=O)cc2)CC1,3.3
22,CCCc1cc(NCCC2CCCOC2)n2nccc2n1 (configuration not stated),3.63
23,O=S(=O)(Cc1ccccc1F)NCCCN1CCCCC1,17.3

row,SMILES,cytotoxicity at 10 µM [%]
1,Cc1cc(C)n(CC2CN(CC(=O)Nc3c(C)n[nH]c3C)CCO2)n1 (configuration not stated),-9.86
2,CN(Cc1nc(N)c2ccccc2n1)C1CCCN(c2cccnn2)C1 (configuration not stated),-12.2
3,CCc1nc2n(n1)CC(NCc1ncc(-c3ccccc3)o1)CC2 (configuration not stated),-3.91
4,O=C(c1cc(C2CC2)[nH]n1)N1CCN(Cc2ccsc2)CC1,-9.04
5,Cc1ccc(S(=O)(=O)N2CCOc3ccccc32)cc1C(N)=O,7.91
6,Cc1nccn1C1CCCN(C(=O)COCC(F)(F)F)C1 (configuration not stated),-12.1
7,O=C(c1ccc(-n2ccnc2)nc1)N1CCCC(n2cccn2)C1 (configuration not stated),-5.13
8,c1ccc(-n2ccc(CN3CCCC3Cn3cccn3)n2)cc1 (configuration not stated),-2.48
9,Cc1cc(C)n(CC2CN(Cc3nc(-c4ccco4)no3)CCO2)n1 (configuration not stated),-6.58
10,CCN(Cc1cccc2c1OCO2)C(=O)NC1CC1,-9.48
11,CO[C@H]1CN(C(=O)c2ccccn2)[C@@H]2CCCO[C@H]12,3.52
12,Cn1cc(CN2CCCC23CCN(C(=O)c2ccncc2)CC3)cn1,-3.51
13,Cn1ccnc1C(=O)N1CCC2(CCCN2CC2CC2)CC1,8.31
14,CCOc1ncnc2c1CCN(Cc1cccs1)CC2,10.2
15,O=C(N1CCOCC1)[C@@]12CCO[C@@H]1CCN(Cc1ccccc1F)C2,2.99
16,COc1cc(Br)c(CNC2CCCNC2=O)cc1OC (configuration not stated),1.93
17,Cn1cc(CN2CCC3(CC2)CC(c2ccncc2)C(=O)N3)cn1 (configuration not stated),1.75
18,CCc1cnc(N2CCc3ncnc(N4CCN(C)CC4)c3CC2)nc1,-1.13
19,CC(C)N(C)Cc1nnc2n1CCCN(S(=O)(=O)C1CC1)C2,-0.48
20,O=C1CCCC2=C1C(c1ccco1)C1C(=O)NN=C1N2 (configuration not stated),2.1
